# Experimental data of several laboratories.
# Each line is one published result; the experiments were not run side by side.
# P2RY14: P2Y purinoceptor 14 (P2RY14, Homo sapiens, UniProt Q15391)
# IRAK4: Interleukin-1 receptor-associated kinase 4 (IRAK4, Homo sapiens, UniProt Q9NWZ3)
Compound,target,assay,test system,setting,IC50
O=C(NO)c1ccc(Cn2cnc3c(Nc4ccc(Cl)cc4)ncnc32)cc1,"Histone deacetylase 3 (HDAC3, Homo sapiens, UniProt O15379)","enzyme activity, inhibitor, fluorescence",,,15.1 nM
Nc1ncnc2c1ncn2[C@@H]1O[C@H](CSCC[C@H](N)C(=O)O)[C@@H](O)[C@H]1O,"Histone-lysine N-methyltransferase, H3 lysine-36 specific (NSD1, Homo sapiens, UniProt Q96L73)","enzyme activity, inhibitor",,,6260 nM
CC(C)OC(=O)[C@H](Cc1c[nH]c2ccccc12)NC(=O)c1cccs1,P2RY14,"cAMP, antagonist",,,45.8 nM
Cn1cc(C2=C(c3cn(CCCSC(=N)N)c4ccccc34)C(=O)NC2=O)c2ccccc21,"Homeodomain-interacting protein kinase 1 (HIPK1, Homo sapiens, UniProt Q86Z02)","enzyme activity, inhibitor",,,2900 nM
CNC(=O)c1ccccc1Nc1nc(Nc2ccc(CO)cc2)ncc1C#N,IRAK4,"enzyme activity, inhibitor, radiometric",,,108 nM
CC(C)OC(=O)[C@H](Cc1c[nH]c2ccccc12)NC(=O)c1ccco1,P2RY14,"cAMP, antagonist",,,21.6 nM
O=C(O)c1cc(-c2ccc(-n3cc(CCO)nn3)cc2)c2ccc(-c3ccc(C(F)(F)F)cc3)cc2c1,P2RY14,"ligand displacement in cells, flow cytometry",,,153 nM
Cc1cc2c(cc1C)N[C@H](c1ccccc1)[C@@H](O)C(=O)N2,"Tyrosine-protein kinase JAK3 (JAK3, Homo sapiens, UniProt P52333)","enzyme activity, inhibitor, ELISA",,,1150 nM
CNC(=O)c1ccccc1Nc1nc(Nc2ccnc(CO)c2)ncc1Cl,IRAK4,"enzyme activity, inhibitor, radiometric",,,11.5 nM
O=C(COc1ccccc1)N[C@@H](Cc1c[nH]c2ccccc12)C(=O)O,P2RY14,"cAMP, antagonist",,,18.9 nM
C#Cc1cnc(Nc2ccc(CO)nc2)nc1Nc1ccccc1S(C)(=O)=NC#N (stereo not shown),IRAK4,"enzyme activity, inhibitor, radiometric",,,3.99 nM
COC(=O)/C=C/c1ccc(OCCN(C)c2ccccc2)cc1,"Fatty acid CoA ligase Acsl3 (ACSL3, Homo sapiens, UniProt O95573)","enzyme activity, inhibitor",,,> 50000 nM
Cn1cc(-c2ccnc3ccccc23)c(-c2ccccn2)n1,"TGF-beta receptor type-1 (TGFBR1, Homo sapiens, UniProt P36897)","enzyme activity, inhibitor, radiometric",,,750 nM
C=CCC1c2ccc(OC)c(OC)c2CN2CCc3cc4c(cc3C12)OCO4 (stereo not shown),"P2X purinoceptor 7 (P2RX7, Homo sapiens, UniProt Q99572)","ion current, patch clamp",,,470 nM
O=C(N[C@@H](Cc1c[nH]c2ccccc12)C(=O)O)c1ccco1,P2RY14,"cAMP, antagonist",,,23.4 nM
c1c(N2CCCC2)nc(N2CCCC2)nc1N1CCNCC1,"Caspase-1 (CASP1, Homo sapiens, UniProt P29466)","enzyme activity, inhibitor",,with preincubation,233 nM
O=C(O)c1cc(-c2ccc(-c3ccncc3)cc2)c2ccc(-c3ccc(C(F)(F)F)cc3)cc2c1,P2RY14,"ligand displacement in cells, flow cytometry",,,40.8 nM
CNC(=O)c1ccccc1Nc1nc(Nc2ccc(CC(F)F)cc2)ncc1Cl,IRAK4,"enzyme activity, inhibitor, radiometric",,,74.8 nM
Cn1nccc1-c1ccc(-c2cc(C(=O)O)cc3cc(-c4ccc(C(F)(F)F)cc4)ccc23)cc1,P2RY14,"ligand displacement in cells, flow cytometry",,,49.1 nM
CS(=O)(=NC#N)c1ccccc1Nc1nc(Nc2ccnc(CO)c2)ncc1Cl (stereo not shown),IRAK4,"enzyme activity, inhibitor, radiometric",,,28.6 nM
Cn1ccc(-c2ccc(-c3cc(C(=O)O)cc4cc(-c5ccc(C(F)(F)F)cc5)ccc34)cc2)n1,P2RY14,"ligand displacement in cells, flow cytometry",,,35.5 nM
CNC(=O)c1ccccc1Nc1nc(Nc2ccc(CO)cc2)ncc1C1CC1,IRAK4,"enzyme activity, inhibitor, radiometric",,,3 nM
O=C(O)c1cc(-c2ccc(-n3ccnn3)cc2)cc(-n2cc(-c3ccc(C(F)(F)F)cc3)nn2)c1,P2RY14,"ligand displacement in cells, flow cytometry",,,2030 nM
Cc1ccc(OCC(=O)N[C@@H](Cc2c[nH]c3ccccc23)C(=O)OC(C)C)cc1,"Cytochrome P450 2D6 (CYP2D6, Homo sapiens, UniProt P10635)","enzyme activity, inhibitor","human, liver microsomes",30 min,27400 nM
CNS(=O)(=O)c1ccccc1Nc1nc(Nc2ccc(CO)nc2)ncc1Cl,IRAK4,"enzyme activity, inhibitor, radiometric",,,12.6 nM
